Measured values: ChEMBL document CHEMBL2434934, “Multicomponent synthesis and anticonvulsant activity of monocyclic 2,6-diketopiperazine derivatives” (Med Chem Res, 2013)
The source made the active and inactive calls. The rule behind the calls is not given here.

Key:
Mus musculus [1] = experiment: Neurotoxicity in albino mouse at 100 mg/kg, ip after 2 hrs by rotarod test; format: toxicity, organism-based; parameters: dose 100 mg/kg, route intraperitoneal; conditions: in vivo
Procedure, shortened: (§1)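 Mice received the compound ip and were tested at intervals of 0.25 to 4 h after dosing. Neurological impairment was scored as inability to keep equilibrium on a rod rotating at 6 rpm for a given time. The footnotes also record inability to grasp the rod and loss of righting reflex. Results were expressed as number toxic/number tested.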

Mus musculus [2] = experiment: Neurotoxicity in albino mouse at 300 mg/kg, ip after 2 hrs by rotarod test; format: toxicity, organism-based; parameters: dose 300 mg/kg, route intraperitoneal; conditions: in vivo; procedure, shortened: as §1
Mus musculus [3] = experiment: Anticonvulsant activity in albino mouse assessed as protection against maximal electroshock-induced seizures at 30 mg/kg, ip after 2 hrs; format: functional, organism-based; parameters: dose 30 mg/kg
Procedure, shortened: (§2)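 A 0.2 s electrical stimulus of 50 mA was applied to mice through corneal electrodes primed with an electrolyte solution containing an anesthetic. This followed ip dosing at 30, 100 or 300 mg/kg, with testing at two or more time points. Protection meant abolition of the hindlimb tonic extensor component, scored as number protected/number tested.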

Mus musculus [4] = experiment: Anticonvulsant activity in albino mouse assessed as protection against maximal electroshock-induced seizures at 100 mg/kg, ip after 2 hrs; format: functional, organism-based; parameters: dose 100 mg/kg; procedure, shortened: as §2
Mus musculus [5] = experiment: Neurotoxicity in albino mouse at 30 mg/kg, ip after 2 hrs by rotarod test; format: toxicity, organism-based; parameters: dose 30 mg/kg, route intraperitoneal; conditions: in vivo; procedure, shortened: as §1
Mus musculus [6] = experiment: Anticonvulsant activity in albino mouse assessed as protection against maximal electroshock-induced seizures at 300 mg/kg, ip after 4 hrs; format: functional, organism-based; parameters: dose 300 mg/kg; procedure, shortened: as §2
Mus musculus [7] = experiment: Anticonvulsant activity in albino mouse assessed as protection against maximal electroshock-induced seizures at 30 mg/kg, ip after 0.5 to 4 hrs; format: functional, organism-based; parameters: dose 30 mg/kg; procedure, shortened: as §2
Mus musculus [8] = experiment: Neurotoxicity in albino mouse at 300 mg/kg, ip after 4 hrs by rotarod test; format: toxicity, organism-based; parameters: dose 300 mg/kg, route intraperitoneal; conditions: in vivo; procedure, shortened: as §1
Mus musculus [9] = experiment: Anticonvulsant activity in albino mouse assessed as protection against subcutaneous metrazole-induced seizures at 30 mg/kg, ip after 0.5 to 4 hrs; format: functional, organism-based; parameters: dose 30 mg/kg
Procedure, shortened: (§3)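 Mice were dosed ip at 30, 100 or 300 mg/kg and tested at two or more time points. Protection meant absence of clonic seizures lasting at least 5 s, scored as number protected/number tested.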

Mus musculus [10] = experiment: Anticonvulsant activity in albino mouse assessed as protection against subcutaneous metrazole-induced seizures at 300 mg/kg, ip after 0.5 to 4 hrs; format: functional, organism-based; parameters: dose 300 mg/kg; procedure, shortened: as §3
Mus musculus [11] = experiment: Anticonvulsant activity in albino mouse assessed as protection against maximal electroshock-induced seizures at 300 mg/kg, ip after 0.5 hrs; format: functional, organism-based; parameters: dose 300 mg/kg; procedure, shortened: as §2
Mus musculus [12] = experiment: Neurotoxicity in albino mouse at 100 mg/kg, ip after 0.5 to 4 hrs by rotarod test; format: toxicity, organism-based; parameters: dose 100 mg/kg, route intraperitoneal; conditions: in vivo; procedure, shortened: as §1
Mus musculus [13] = experiment: Anticonvulsant activity in albino mouse assessed as protection against maximal electroshock-induced seizures at 100 mg/kg, ip after 0.5 to 4 hrs; format: functional, organism-based; parameters: dose 100 mg/kg; procedure, shortened: as §2
Mus musculus [14] = experiment: Neurotoxicity in albino mouse at 30 mg/kg, ip after 0.5 to 4 hrs by rotarod test; format: toxicity, organism-based; parameters: dose 30 mg/kg, route intraperitoneal; conditions: in vivo; procedure, shortened: as §1
Mus musculus [15] = experiment: Anticonvulsant activity in albino mouse assessed as protection against subcutaneous metrazole-induced seizures at 100 mg/kg, ip after 0.5 to 4 hrs; format: functional, organism-based; parameters: dose 100 mg/kg; procedure, shortened: as §3
Mus musculus [16] = experiment: Anticonvulsant activity in albino mouse assessed as protection against maximal electroshock-induced seizures at 300 mg/kg, ip after 2 hrs; format: functional, organism-based; parameters: dose 300 mg/kg; procedure, shortened: as §2
Mus musculus [17] = experiment: Anticonvulsant activity in albino mouse assessed as protection against 6 Hz psychomotor seizure at 100 mg/kg, ip after 0.5 to 2 hrs; format: functional, organism-based; parameters: dose 100 mg/kg
Procedure, shortened: (§4)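 Mice given 100 mg/kg ip and tested at intervals between 0.25 and 4 h. A constant-current device delivered corneal stimulation at 32 mA as 0.2 ms monopolar rectangular pulses at 6 Hz for 3 s. Mice were restrained during stimulation, then released into an observation cage. The readout was protection against the psychomotor seizure (stunned posture, forelimb clonus, Straub tail), scored as number protected/number tested.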

Mus musculus [18] = experiment: Neurotoxicity in albino mouse at 100 mg/kg, ip after 0.5 to 2 hrs by rotarod test; format: toxicity, organism-based; parameters: dose 100 mg/kg, route intraperitoneal; conditions: in vivo; procedure, shortened: as §1
Mus musculus [19] = experiment: Anticonvulsant activity in albino mouse assessed as protection against 6 Hz psychomotor seizure at 100 mg/kg, ip after 0.25 to 0.5 hrs; format: functional, organism-based; parameters: dose 100 mg/kg; procedure, shortened: as §4
Mus musculus [20] = experiment: Neurotoxicity in albino mouse at 100 mg/kg, ip after 0.25 to 4 hrs by rotarod test; format: toxicity, organism-based; parameters: dose 100 mg/kg, route intraperitoneal; conditions: in vivo; procedure, shortened: as §1
Mus musculus [21] = experiment: Neurotoxicity in albino mouse assessed as loss of righting reflex at 300 mg/kg, ip after 0.5 hrs by rotarod test; format: toxicity, organism-based; parameters: dose 300 mg/kg, route intraperitoneal; conditions: in vivo; procedure, shortened: as §1
Mus musculus [22] = experiment: Anticonvulsant activity in albino mouse assessed as protection against 6 Hz psychomotor seizure at 100 mg/kg, ip after 1 to 4 hrs; format: functional, organism-based; parameters: dose 100 mg/kg; procedure, shortened: as §4
Mus musculus [23] = experiment: Neurotoxicity in albino mouse at 300 mg/kg, ip after 0.5 hrs by rotarod test; format: toxicity, organism-based; parameters: dose 300 mg/kg, route intraperitoneal; conditions: in vivo; procedure, shortened: as §1

Structure (SMILES) | Activity (Mus musculus [2]) | Activity (Mus musculus [3]) | Activity (Mus musculus [5]) | Activity (Mus musculus [6]) | Activity (Mus musculus [7]) | Activity (Mus musculus [8]) | Activity (Mus musculus [9]) | Activity (Mus musculus [10]) | Activity (Mus musculus [11]) | Activity (Mus musculus [12]) | Activity (Mus musculus [13]) | Activity (Mus musculus [14]) | Activity (Mus musculus [15]) | further results
O=C1CN(Cc2ccccc2)C(c2ccccc2)C(=O)N1 (racemic) | Non-toxic | inactive | Non-toxic | – | – | – | – | – | – | – | – | – | – | Activity (Mus musculus [1]): Non-toxic; Activity (Mus musculus [4]): inactive
CC[C@H](C)[C@@H]1N[C@@H](c2ccccc2)C(=O)NC1=O | – | – | – | inactive | inactive | Non-toxic | inactive | inactive | inactive | Non-toxic | inactive | Non-toxic | inactive | –
O=C1NC(=O)[C@@H](c2ccccc2)N[C@H]1c1ccccc1 | Non-toxic | inactive | Non-toxic | – | – | – | – | – | – | – | – | – | – | Activity (Mus musculus [1]): Non-toxic; Activity (Mus musculus [4]): inactive; Activity (Mus musculus [16]): inactive
O=C1NC(=O)[C@H](c2ccccc2)N[C@H]1c1ccccc1 | Toxic | inactive | Non-toxic | – | – | – | – | – | – | – | – | – | – | Activity (Mus musculus [17]): inactive; Activity (Mus musculus [18]): Non-toxic; Activity (Mus musculus [16]): Active
CC(C)[C@@H]1N[C@@H](c2ccccc2)C(=O)NC1=O | – | – | – | inactive | inactive | Non-toxic | inactive | inactive | Active | Non-toxic | – | Non-toxic | inactive | Activity (Mus musculus [19]): Active; Activity (Mus musculus [20]): Non-toxic; Activity (Mus musculus [21]): Toxic; Activity (Mus musculus [22]): inactive
CC(C)C[C@@H]1N[C@@H](c2ccccc2)C(=O)NC1=O | – | – | – | inactive | inactive | Non-toxic | inactive | inactive | Active | Non-toxic | inactive | Non-toxic | inactive | –
O=C1CN(c2ccccc2)C(c2ccccc2)C(=O)N1 (racemic) | – | – | – | inactive | inactive | Non-toxic | inactive | inactive | inactive | Non-toxic | inactive | Non-toxic | inactive | Activity (Mus musculus [23]): Non-toxic
CC(C)[C@@H]1N[C@H](c2ccccc2)C(=O)NC1=O | – | – | – | inactive | inactive | Non-toxic | inactive | inactive | Active | Non-toxic | inactive | Non-toxic | inactive | –
O=C1NC(=O)[C@H](c2ccccc2)N[C@H]1Cc1ccccc1 | – | – | – | inactive | inactive | Non-toxic | inactive | inactive | Active | Non-toxic | inactive | Non-toxic | inactive | Activity (Mus musculus [23]): Non-toxic
